Data from ChEMBL document CHEMBL1275377, “Structure-based design, synthesis, and structure-activity relationship studies of HIV-1 protease inhibitors incorporating phenyloxazolidinones” (J Med Chem, 2010).

How the values were obtained:
[1] = system: Human immunodeficiency virus 1; assay: Antiviral activity against Human immunodeficiency virus 1 clade C isolated from HIV-AIDS patient; type: functional, organism-based
[2] = system: Human immunodeficiency virus 1; assay: Antiviral activity against multidrug resistant Human immunodeficiency virus 1 MDRC4; type: functional, organism-based
[3] = system: Human immunodeficiency virus 1; assay: Antiviral activity against Human immunodeficiency virus 1 clade A isolated from HIV-AIDS patient; type: functional, organism-based
[4] = system: Human immunodeficiency virus 1; assay: Antiviral activity against multidrug resistant Human immunodeficiency virus 1 harboring protease M46I, I54V, V82A and L90M mutant; type: functional, organism-based
How it was run: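 Drug susceptibility assay run by an outside contract lab. Panel: patient-derived wild-type HIV-1 clades A, B and C; MDR1 carrying protease M46I, I54V, V82A, L90M; MDR control MDRC4; and an NL4-3-derived clade B wild-type control (CNDO). The PR/RT regions of these strains were sequenced and deposited.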

[5] = system: Human immunodeficiency virus 1; assay: Antiviral activity against Human immunodeficiency virus 1 clade B isolated from HIV-AIDS patient; type: functional, organism-based
[6] = system: Human immunodeficiency virus 1; assay: Antiviral activity against wild type Human immunodeficiency virus 1; type: functional, organism-based
Protease = Protease (Human immunodeficiency virus 1, UniProt Q9YQ12); assay: Inhibition of wild type HIV1 protease by FRET
Chain of Protease (Q9YQ12 whole entry): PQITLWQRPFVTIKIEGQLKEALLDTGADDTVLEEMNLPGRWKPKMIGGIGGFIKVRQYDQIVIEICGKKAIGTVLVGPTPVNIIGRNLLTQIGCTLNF

| SMILES | EC50 [1] | EC50 [2] | EC50 [3] | EC50 [4] | EC50 [5] | EC50 [6] | Ki (Protease) |
| --- | --- | --- | --- | --- | --- | --- | --- |
| CC(=O)c1cccc(N2C[C@@H](C(=O)N[C@@H](Cc3ccccc3)[C@H](O)CN(CC(C)C)S(=O)(=O)c3ccc4ncsc4c3)OC2=O)c1 | 10.1 nM | 34.7 nM | 9.7 nM | 32.3 nM | 4.2 nM | 6.5 nM |  |
| CC(C)CN(C[C@@H](O)[C@H](Cc1ccccc1)NC(=O)[C@@H]1CN(c2ccccc2)C(=O)O1)S(=O)(=O)c1ccc2ncsc2c1 | 40.9 nM | 123 nM | 29.8 nM | 113 nM | 14.1 nM | 21.5 nM |  |
| CC(=O)Nc1cccc(N2C[C@@H](C(=O)N[C@@H](Cc3ccccc3)[C@H](O)CN(CC(C)C)S(=O)(=O)c3ccc4ncsc4c3)OC2=O)c1 | 9.5 nM | 29.5 nM | 10.1 nM | 25.4 nM | 7.7 nM | 5.8 nM |  |
| CC(C)CN(C[C@@H](O)[C@H](Cc1ccccc1)NC(=O)[C@@H]1CN(c2cccc(F)c2)C(=O)O1)S(=O)(=O)c1ccc(CO)cc1 |  |  |  |  |  |  | 0.319 nM |
| COc1ccc(S(=O)(=O)N(CC(C)C)C[C@@H](O)[C@H](Cc2ccccc2)NC(=O)[C@@H]2CN(c3cccc(N)c3)C(=O)O2)cc1 | 9.4 nM | 36.4 nM | 8.5 nM | 19 nM | 3 nM | 4 nM |  |
| CC(=O)c1cccc(N2C[C@@H](C(=O)N[C@@H](Cc3ccccc3)[C@H](O)CN(CC(C)C)S(=O)(=O)c3ccc4c(c3)OCO4)OC2=O)c1 |  |  |  |  |  |  | 0.006 nM |
| CC(=O)c1cccc(N2C[C@@H](C(=O)N[C@@H](Cc3ccccc3)[C@H](O)CN(CC(C)C)S(=O)(=O)c3ccc(CO)cc3)OC2=O)c1 |  |  |  |  |  |  | 0.236 nM |
| CC(C)CN(C[C@@H](O)[C@H](Cc1ccccc1)NC(=O)[C@@H]1CN(c2cccc(S(C)(=O)=O)c2)C(=O)O1)S(=O)(=O)c1ccc2ncsc2c1 | 5.7 nM | 10.5 nM | 4.1 nM | 9.4 nM | 3.5 nM | 5 nM |  |
| CC(C)CN(C[C@@H](O)[C@H](Cc1ccccc1)NC(=O)[C@@H]1CN(c2ccc(F)cc2F)C(=O)O1)S(=O)(=O)c1ccc(CO)cc1 |  |  |  |  |  |  | 0.212 nM |
| COc1ccc(S(=O)(=O)N(CC(C)C)C[C@@H](O)[C@H](Cc2ccccc2)NC(=O)[C@@H]2CN(c3ccccc3)C(=O)O2)cc1 |  |  |  |  |  |  | 0.1 nM |
| CC(C)CN(C[C@@H](O)[C@H](Cc1ccccc1)NC(=O)[C@@H]1CN(c2ccc(F)cc2F)C(=O)O1)S(=O)(=O)c1ccc(N)cc1 |  |  |  |  |  |  | 0.385 nM |
| CC(C)CN(C[C@@H](O)[C@H](Cc1ccccc1)NC(=O)O[C@H]1CO[C@H]2OCC[C@H]21)S(=O)(=O)c1ccc(N)cc1 | 0.4 nM |  | 0.6 nM | 0.5 nM | 0.4 nM | 0.4 nM |  |
| CC(C)CN(C[C@@H](O)[C@H](Cc1ccccc1)NC(=O)[C@@H]1CN(c2ccccc2)C(=O)O1)S(=O)(=O)c1ccc(N)cc1 |  |  |  |  |  |  | 0.53 nM |
| CC(C)CN(C[C@@H](O)[C@H](Cc1ccccc1)NC(=O)[C@@H]1CN(c2cccc(OC(F)(F)F)c2)C(=O)O1)S(=O)(=O)c1ccc2ncsc2c1 | 57.8 nM | 111 nM | 32.5 nM | 104 nM | 12.7 nM | 22.1 nM |  |
| CC(C)CN(C[C@@H](O)[C@H](Cc1ccccc1)NC(=O)[C@@H]1CN(c2cccc(C(F)(F)F)c2)C(=O)O1)S(=O)(=O)c1ccc2ncsc2c1 | 32.5 nM | 53.4 nM | 16.1 nM | 57.6 nM | 9.9 nM | 13.5 nM |  |
| CC(=O)Nc1cccc(N2C[C@@H](C(=O)N[C@@H](Cc3ccccc3)[C@H](O)CN(CC(C)C)S(=O)(=O)c3ccc4c(c3)OCO4)OC2=O)c1 | 21.1 nM | 46.9 nM | 9 nM | 41.9 nM | 6.3 nM | 10.9 nM |  |
| CC(C)CN(C[C@@H](O)[C@H](Cc1ccccc1)NC(=O)[C@@H]1CN(c2ccc(F)cc2)C(=O)O1)S(=O)(=O)c1ccc(N)cc1 |  |  |  |  |  |  | 0.448 nM |
| CC(C)CN(C[C@@H](O)[C@H](Cc1ccccc1)NC(=O)[C@@H]1CN(c2ccc(F)c(F)c2)C(=O)O1)S(=O)(=O)c1ccc(CO)cc1 |  |  |  |  |  |  | 0.33 nM |
| CC(C)CN(C[C@@H](O)[C@H](Cc1ccccc1)NC(=O)[C@@H]1CN(c2cccc([N+](=O)[O-])c2)C(=O)O1)S(=O)(=O)c1ccc2ncsc2c1 | 16.3 nM | 37.7 nM | 11.5 nM | 33.8 nM | 5.7 nM | 7.3 nM |  |
| CC(C)CN(C[C@@H](O)[C@H](Cc1ccccc1)NC(=O)[C@@H]1CN(c2ccccc2)C(=O)O1)S(=O)(=O)c1ccc(CO)cc1 |  |  |  |  |  |  | 0.252 nM |
| CC(C)CN(C[C@@H](O)[C@H](Cc1ccccc1)NC(=O)[C@@H]1CN(c2cccc(N)c2)C(=O)O1)S(=O)(=O)c1ccc2c(c1)OCO2 | 12.3 nM | 35.4 nM | 6.1 nM | 27.9 nM | 2.8 nM | 7.1 nM |  |
| CC(C)CN(C[C@@H](O)[C@H](Cc1ccccc1)NC(=O)[C@@H]1CN(c2cccc(S(C)(=O)=O)c2)C(=O)O1)S(=O)(=O)c1ccc2c(c1)OCO2 | 7.6 nM | 12.1 nM | 7.8 nM | 13.6 nM | 3.5 nM | 4 nM |  |
| CC(C)CN(C[C@@H](O)[C@H](Cc1ccccc1)NC(=O)[C@@H]1CN(c2ccc(F)cc2F)C(=O)O1)S(=O)(=O)c1ccc2c(c1)OCO2 |  |  |  |  |  |  | 0.347 nM |
| CC(C)CN(C[C@@H](O)[C@H](Cc1ccccc1)NC(=O)[C@@H]1CN(c2cccc(N)c2)C(=O)O1)S(=O)(=O)c1ccc2ncsc2c1 | 2.5 nM | 14.6 nM | 2.6 nM | 11.9 nM | 1.3 nM | 1.7 nM |  |
| CC(=O)c1ccc(N2C[C@@H](C(=O)N[C@@H](Cc3ccccc3)[C@H](O)CN(CC(C)C)S(=O)(=O)c3ccc(CO)cc3)OC2=O)cc1 |  |  |  |  |  |  | 0.317 nM |
| COC(=O)Nc1cccc(N2C[C@@H](C(=O)N[C@@H](Cc3ccccc3)[C@H](O)CN(CC(C)C)S(=O)(=O)c3ccc4ncsc4c3)OC2=O)c1 | 3 nM | 13 nM | 2.4 nM | 10.8 nM | 1.6 nM | 1.2 nM |  |
| COc1ccc(S(=O)(=O)N(CC(C)C)C[C@@H](O)[C@H](Cc2ccccc2)NC(=O)[C@@H]2CN(c3cccc(S(C)(=O)=O)c3)C(=O)O2)cc1 | 9.6 nM | 18.6 nM | 7.3 nM | 14.4 nM | 4.7 nM | 5.5 nM |  |
